In PMC8137579 (Cancer research, 2021):
Entries after “also recorded” stand apart in the source; their conditions may differ. Read-outs that look alike come from different tables or passages of the source.

Assays:
[1] = test system: Bcl2 and Mcl1 protein levels; test: western blot of Bcl2 and Mcl1 proteins in cytoplasmic fractions; type: cell-based; conditions: U251 and XD456; 10 uM for 48 hours
Outline: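 U251 and PDGx XD456 cells were treated for 48 h with test compound or vehicle. Nuclear and cytoplasmic fractions were separated with NE-PER reagents and verified by lamin A/C (nuclear) and tubulin alpha (cytoplasmic). Bcl2 and Mcl1 were detected by western blot.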

U251 cell line [2] = test: attached cell colony formation assay, U251; type: cell-based
U251 glioma cell line [3] = test: cell cycle analysis; type: cell-based; conditions: 10 uM for 18 hours
aqueous solubility = type: physicochemical
[4] = biological target: interaction of the HuR protein with Bcl2 and Mcl1 mRNAs (Homo sapiens, UniProt Q15717); test: HuR/mRNA co-immunoprecipitation assay; type: cell-based; conditions: U251 cells
Outline: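 Run in U251 cells with the RiboCluster Profiler RIP-assay kit and a polyclonal anti-HuR antibody. Co-precipitated Bcl2 and Mcl1 transcripts and 18S RNA were quantified by Taqman with gene-specific probes. Binding was compared with vehicle-treated control.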

HuR protein = test: western blot of HuR protein levels; type: cell-based
[5] = in vivo pharmacokinetic assessment; parameters: species or system C57Bl/6 mice; conditions: mouse
[6] = test system: PDGx XD456 glioma cell line; test: cell cycle analysis; type: cell-based, human; conditions: 10 uM for 18 hours
XD456 cell line [7] = test: soft agar colony formation assay, XD456; type: cell-based, human
Outline: (§1)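 Soft agar format: cells embedded in a 0.45% low-melting agarose top layer over a 0.9% agarose bottom layer. Colonies were stained with 0.1% crystal violet and counted after three weeks. n=3 attached, n=4 soft agar; Student t-test.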

LN229 glioma cell line [8] = test: cell cycle analysis; type: cell-based; conditions: 10 uM for 18 hours
kinases = test: SelectScreen kinase profiling; type: biochemical; conditions: compared to the parent SRI-41664
Outline: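 Done as an outsourced SelectScreen kinase profiling service. 10-point titrations were run against NTRK1, AAK1, IRAK1, PIM1 and cMET kinases.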

LN229 glioma cell line [9] = test: PrestoBlue cell viability assay, LN229; type: cell-based; conditions: read-out: IC50 cell viability, 48 hours of treatment
Outline: (§2)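 PrestoBlue viability read-out after 48 h exposure to the test compound. U251 and LN229 were grown in DMEM/F12 with 10% FBS, 2 mM L-glutamine and 100 U/ml penicillin/streptomycin. Data were normalised to vehicle-treated cells, and dose-response curves were fitted with the Boltzmann equation to give IC50; n=5 per cell line.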

U251 glioma cell line [10] = test: PrestoBlue cell viability assay, U251; type: cell-based
Outline: as §2

XD456 cell line [11] = test: attached cell colony formation assay, XD456; type: cell-based, human
[12] = test system: cleaved caspase-3 and cleaved PARP; test: western blot of apoptosis markers; type: cell-based; conditions: glioma cell lines; 10 uM for 48 hours
Outline: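 Glioma cell lines were given 10 uM test compound or vehicle for 48 h. Cleaved PARP and cleaved caspase-3 were probed by western blot.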

U251 cell line [13] = test: soft agar colony formation assay, U251; type: cell-based
Outline: as §1

Mcl1 mRNA = test: Taqman quantification of Mcl1 mRNA in glioma cell lines; type: cell-based; conditions: for average decrease of Mcl1/18S mRNA ratio: 10 uM for 24 hours
Outline: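 Glioma cells (U251, U87, LN229) were exposed to 10 uM test compound or vehicle for 24 h. mRNA was isolated with RNeasy Mini Kit and QIAshredder columns. Bcl2, Mcl1 and 18S transcripts were quantified by Taqman gene-specific probes. Bcl2/18S and Mcl1/18S ratios were compared with vehicle control; three experiments.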

[14] = test system: PDGx XD456 intracranial glioma; test: in vivo mouse intracranial glioma model; parameters: species or system athymic nude mice; conditions: 15 mg/kg, twice a day for three weeks, intraperitoneal
Outline: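 Athymic nude mice bore intracranial PDGx XD456 cells transduced with firefly luciferase and EGFP. After 4.5 days of tumour establishment, mice were randomised to vehicle or test compound, 15 mg/kg ip twice daily for three weeks. Tumour bioluminescence (radiance) was imaged at weeks 2 and 3, with body weight tracked; n=5, Student t-test. Brain slices were checked for EGFP and immunostained for HuR, Bcl2 and Mcl1.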

[15] = biological target: HuR dimerization (HuR-Nluc + HuR-Cluc reporter, U251 cells) (Homo sapiens, UniProt Q15717); test: cell-based split firefly luciferase - HuR dimerization assay
Outline: (§3)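 Stable U251 lines carried doxycycline-inducible HuR-Nluc plus HuR-Cluc (dimer reporter) or full-length Fluc (control reporter), kept under hygromycin B and G418. 30,000–50,000 cells/well were induced with doxycycline 0.75 ug/ml for 48 h, then given test compound or vehicle for 6 h. Luminescence was read with D-luciferin substrate.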

Bcl2 mRNA = test: Taqman quantification of Bcl2 mRNA in glioma cell lines; type: cell-based; conditions: 10 uM for 24 hours
primary human neurons = test: toxicity in primary human neurons; type: cell-based
[16] = test system: PDGx XD456 glioma cell line; test: PrestoBlue cell viability assay, XD456; type: cell-based, human; conditions: read-out: IC50 cell viability, 48 hours of treatment
[17] = test system: U251 cells expressing Fluc construct; test: split firefly luciferase assay, control reporter; type: cell-based
Outline: as §3

primary human astrocytes = test: toxicity in primary human astrocytes; type: cell-based
Outline: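 Primary human neurons (poly-L-lysine plates) or astrocytes were treated up to 25 uM for 48 h. Cells were fixed in 3.7% paraformaldehyde (pH 7.4) for 13 min, permeabilised with 0.3% Triton X-100 and blocked with 3% BSA/glycine. Staining used anti-cleaved caspase-3 (1:200, overnight 4°C) and Alexa 594 secondary, with DAPI counterstain. Percent positive cells was scored; at least three experiments.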

Sequence of HuR dimerization (HuR-Nluc + HuR-Cluc reporter, U251 cells) (Q15717 2-326 limits assumed): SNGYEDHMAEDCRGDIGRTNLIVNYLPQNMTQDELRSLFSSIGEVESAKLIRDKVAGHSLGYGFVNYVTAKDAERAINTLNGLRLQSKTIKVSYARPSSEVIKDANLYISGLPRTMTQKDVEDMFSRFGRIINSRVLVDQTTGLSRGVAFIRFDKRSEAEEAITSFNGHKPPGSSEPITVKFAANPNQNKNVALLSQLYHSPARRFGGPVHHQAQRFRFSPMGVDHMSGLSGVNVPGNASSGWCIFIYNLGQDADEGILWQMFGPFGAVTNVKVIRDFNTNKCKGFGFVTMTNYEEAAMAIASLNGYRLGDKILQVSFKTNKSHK
Sequence of interaction of the HuR protein with Bcl2 and Mcl1 mRNAs (Q15717 2-326 limits assumed): as above

aqueous solubility (aqueous solubility): readily soluble | interaction of HuR protein with Bcl2 and Mcl1 mRNAs compared to control [4]: significant reduction | brain-to-plasma concentration ratio [5]: 0.42±0.05 | BBB permeability ([5]; in vivo): superior BBB permeability | half-life ([5]; 10 mg/kg by IP): 9.6 min | kinase inhibition potential (kinases): reduced kinase inhibition potential | IC50 (LN229 glioma cell line [9]): 3200 ± 600 nM | IC50 for inhibition of cell viability, after enhancement of HuR-dimer formation by two fold (U251 glioma cell line [10]; U251 with dox-inducible HuR-dimerization reporters, 48 hours): 8000 ± 800 nM | IC50 (U251 glioma cell line [10]; read-out: IC50 cell viability, U251, 48 hours of treatment): 2800 ± 600 nM | IC50 (U251 glioma cell line [10]; read-out: IC50 for inhibition of cell viability, before enhancement of HuR-dimer formation, U251 with dox-inducible HuR-dimerization reporters, 48 hours): 2800 ± 400 nM | weight changes compared to the control group [14]: not significant | maximum inhibition of HuR dimerization ([15]; 6 hours of cell treatment): 90±1% | IC50 for inhibition of HuR dimerization, after increase in HuR dimerization by two fold ([15]; U251 with dox-inducible HuR-dimerization reporters, 6 hours): 1900 ± 100 nM | HuR inhibition potential in the presence of kinase inhibitors ([15]; all evaluated kinase inhibitors): retained its HuR inhibition potential | IC50 ([15]; read-out: IC50 for inhibition of HuR dimerization, before increase in HuR dimerization, U251 with dox-inducible HuR-dimerization reporters, 6 hours): 1200 ± 100 nM | IC50 ([15]; read-out: IC50 of inhibition of HuR dimerization, U251 cells co-expressing HuR-Nluc and HuR-Cluc, 6 hours of treatment): 1200 ± 200 nM | IC50 [16]: 4000 ± 600 nM
Structure (SMILES): CN(c1ccc2ncc(-c3ccc4cn[nH]c4c3)n2n1)C1CCOCC1 [SRI-42127]
Bcl2 and Mcl1 protein levels in cytoplasmic fractions compared to control [1]: dramatic reduction | number of colonies (U251 cell line [2]; 3uM): 49±28 | number of colonies (U251 cell line [2]; 10 uM): No significant numbers of colonies were detected | increase of cells in G1 phase compared to control (U251 glioma cell line [3]): 97±33% | reduction of cells in S phase compared to control (U251 glioma cell line [3]): 65±4% | total HuR protein levels (HuR protein; 3 uM and 10 uM, 8–12 hours of treatment): did not alter | HuR cytoplasmic levels versus control (HuR protein; prolonged treatment): decrease | increase of cells in G1 phase compared to control [6]: 210±40% | reduction of cells in S phase compared to control [6]: 70±3% | number of colonies (XD456 cell line [7]; 3uM): 39±6 | number of colonies (XD456 cell line [7]; 10 uM): No significant numbers of colonies were detected | increase of cells in G1 phase compared to control (LN229 glioma cell line [8]): 56±28% | reduction of cells in S phase compared to control (LN229 glioma cell line [8]): 60±3% | number of colonies (XD456 cell line [11]; 3uM): 34±12 | number of colonies (XD456 cell line [11]; 10 uM): No significant numbers of colonies were detected | signs of apoptosis [12]: cleaved caspase-3 and cleaved PARP | number of colonies (U251 cell line [13]; 3uM): 90±70 | number of colonies (U251 cell line [13]; 10 uM): No significant numbers of colonies were detected | average decrease of Mcl1/18S mRNA ratio (Mcl1 mRNA; LN229): 87±8% | average decrease of Mcl1/18S mRNA ratio (Mcl1 mRNA; U87): 86±7% | average decrease of Mcl1/18S mRNA ratio (Mcl1 mRNA; U251): 95±3% | average decrease of Mcl1/18S mRNA ratio (Mcl1 mRNA; XD456): 90±9% | reduction in Mcl1 mRNA compared to control (Mcl1 mRNA; range over U251, U87, LN229, XD456, 10 uM, 24 h): 87–95% | tumor progression (tumor reporter luminescence signal) compared to control group [14]: reduction of tumor progression; also recorded: not statistically significant | average decrease of Bcl2/18S mRNA ratio (Bcl2 mRNA; LN229): 95±2% | average decrease of Bcl2/18S mRNA ratio (Bcl2 mRNA; U87): 95±2% | average decrease of Bcl2/18S mRNA ratio (Bcl2 mRNA; U251): 96±2% | average decrease of Bcl2/18S mRNA ratio (Bcl2 mRNA; XD456): 96±2% | decline of cellular metabolism of neurons (primary human neurons; 25 uM for 48 hours): about 44% | neuronal cytotoxicity (primary human neurons; concentrations below 15 uM): low neuronal and astrocyte cytotoxicity | cell numbers and cell sprouting of neurons (primary human neurons; up to 15 uM for 48 hours): remained unchanged | morphological changes of neurons (primary human neurons; up to 15 uM for 48 hours): no morphological changes | cleaved caspase-3 immunostaining in neurons (primary human neurons; up to 15 uM, 48 hours): no significant alterations | half inhibition in the control reporter assay [17]: half inhibitions were not reached | astrocyte cytotoxicity (primary human astrocytes; concentrations below 15 uM): low neuronal and astrocyte cytotoxicity | cleaved caspase-3 activation in astrocytes (primary human astrocytes; up to 15 uM): did not observe significant alterations
